This note sets out measurements from ChEMBL document CHEMBL4665779, “Novel 2-Substituted 3-Hydroxy-1,6-dimethylpyridin-4(1H)-ones as Dual-Acting Biofilm Inhibitors of Pseudomonas aeruginosa” (J Med Chem, 2020).

Calls of active or inactive are those of the source. The calls are words filed in the database; no cut-off is given here.

The test system of data set [1] is Pseudomonas aeruginosa. Briefly: Inhibition of biofilm formation in multidrug resistant Pseudomonas aeruginosa 1167 at 1.25 uM relative to control. It counts as functional.
The test system of data set [2] is Pseudomonas aeruginosa. The data set is described as follows: Inhibition of biofilm formation in multidrug resistant Pseudomonas aeruginosa 1167 at 2.5 uM relative to control. It counts as functional.
Data set [3] concerns Pseudomonas aeruginosa. Briefly: Inhibition of biofilm formation in multidrug resistant Pseudomonas aeruginosa 1167 at 10 uM relative to control. It counts as functional.
The test system of data set [4] is Pseudomonas aeruginosa. The data set is described as follows: Inhibition of biofilm formation in multidrug resistant Pseudomonas aeruginosa 1129 at 2.5 uM relative to control. It is filed as functional.
The test system of data set [5] is Pseudomonas aeruginosa. The data set is described as follows: Inhibition of biofilm formation in multidrug resistant Pseudomonas aeruginosa 1129 at 20 uM relative to control. It counts as functional.
Data set [6] has as its system Pseudomonas aeruginosa. Briefly: Inhibition of biofilm formation in multidrug resistant Pseudomonas aeruginosa 1121 at 2.5 uM relative to control. It counts as functional.
The subject of data set [7] is Pseudomonas aeruginosa. Briefly: Antibacterial activity against Pseudomonas aeruginosa infected in human L02 assessed as cell survival at 20 uM pretreated for 24 hrs followed by cell addition and measured 4 hrs post-infection by MTT assay (reference value: 40.7%). It is filed as functional. The note with it: time 28 hrs. (Tetrazolium assays rely on reduction of a dye to a coloured formazan, in cell work by metabolically active cells.)

Data set [8] deals with Pseudomonas aeruginosa. The data set is described as follows: Antibacterial activity against Pseudomonas aeruginosa infected in African green monkey Vero cells assessed as cell survival at 20 uM pretreated for 24 hrs followed by cell addition and measured 4 hrs post-infection by MTT assay (reference value: 41.5%). It is filed as functional. Particulars: time 28 hrs.
Another data set concerns L02. Briefly: Cytotoxicity against human L02 cells assessed as reduction in cell viability up to 50 uM after 16 hrs by MTT assay. It is filed as cell-based. The note with it: l02, 16 h. Put shortly: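 Vero or LO2 cells were seeded at 5000–15000 cells/well for 16 h, PBS-washed, then exposed to compound in DMEM at 37 °C and 5% CO2 for 16 h. MTT (20 μL of 5 mg/mL) was added for 3 h, and formazan was dissolved in DMSO and read at 570 nm. Triplicate; mean ± SD.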

For data set [9], the system named is Pseudomonas aeruginosa. Briefly: Inhibition of swimming motility of Pseudomonas aeruginosa PAO1 measured after 16 hrs. It counts as functional, organism-based. Particulars: dose microM 1.25-20, time 16.0 hrs. Put shortly: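 Compound (0–20 μM) was included in LB plates with 0.3% agar, 0.5% casamino acids and 0.5% glucose. Plates were dried 1 h, then 1 μL PAO1 (OD600 1) was placed at the plate bottom. Incubation was 16 h at 37 °C; three independent experiments.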

Data set [10] in a line: Inhibition of GFP (unknown origin) at 1.25 to 20 uM by measuring fluorescence intensity every 15 mins for 12 hrs by microtiter plate reader assay. The note with it: dose microM 1.25-20, time 12.0 hrs. Put shortly: (§1)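 PAO1-gfp, PAO1-lasB-gfp, PAO1-rhlA-gfp or PAO1-pqsA-gfp reporters were grown overnight in LB, then diluted in ABTGC medium to OD600 0.02, with compound at 1.25–20 μM. Controls were 0.1% DMSO and a blank. OD600 and GFP fluorescence (ex 485/em 535 nm) were read every 15 min for at least 12 h at 37 °C; triplicate.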

In data set [11] the target is T1, Anthranilate--CoA ligase (Pseudomonas aeruginosa (strain ATCC 15692 / DSM 22644 / CIP 104116 /JCM 14847 / LMG 12228 / 1C / PRS 101 / PAO1)) (UniProt Q9I4X3).
T1 sequence (whole entry): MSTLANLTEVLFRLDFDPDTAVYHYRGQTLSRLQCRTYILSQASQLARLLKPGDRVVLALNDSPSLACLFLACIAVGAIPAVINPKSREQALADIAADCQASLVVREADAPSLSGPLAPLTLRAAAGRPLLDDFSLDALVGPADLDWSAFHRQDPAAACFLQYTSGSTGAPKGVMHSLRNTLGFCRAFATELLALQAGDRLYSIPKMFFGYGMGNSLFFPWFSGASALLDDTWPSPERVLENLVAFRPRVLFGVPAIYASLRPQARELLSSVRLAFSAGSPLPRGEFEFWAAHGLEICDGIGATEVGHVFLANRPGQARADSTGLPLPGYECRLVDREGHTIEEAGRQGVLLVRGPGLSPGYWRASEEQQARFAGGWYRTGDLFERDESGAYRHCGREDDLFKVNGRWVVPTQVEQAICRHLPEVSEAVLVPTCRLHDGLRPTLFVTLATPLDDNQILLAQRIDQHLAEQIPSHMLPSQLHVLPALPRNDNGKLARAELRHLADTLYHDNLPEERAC
The data set is described as follows: Inhibition of pqsA fluorescence in Pseudomonas aeruginosa PAO1 transfected with GFP by measuring fluorescence intensity every 15 mins for 12 hrs by microtiter plate reader assay. Particulars: dose microM 1.25-20, time 12.0 hrs. Put shortly:
as §1

Data set [12] relates to Pseudomonas aeruginosa PAO1. The data set is described as follows: Inhibition of quorum sensing system rhl in Pseudomonas aeruginosa PAO1 assessed as reduction in rhamnolipid production by orcinol assay. Particulars: dose microM 1.25-20. Put shortly:
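An overnight culture was diluted 1:100 into a defined minimal medium (0.6% glycerol, 25 μM FeSO4) with compound at 1.25–20 μM and grown 24 h at 37 °C with shaking. Supernatant was ether-extracted twice, dried, resuspended in water, and reacted with 0.19% orcinol in 50% H2SO4 at 80 °C for 30 min. A421 was read and normalized to OD600.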

Data set [13] relates to Pseudomonas aeruginosa. The data set is described as follows: Binding affinity to […] overexpressed in Pseudomonas aeruginosa PAO1 assessed as inhibition of biofilm formation at 1.25 to 20 uM. Particulars: dose microM 1.25-20.
Data set [14] relates to Pseudomonas aeruginosa PAO1. The data set is described as follows: Induction of iron chelation in Pseudomonas aeruginosa PAO1 assessed as increase in intracellular pyochelin level at 1.25 to 20 uM in presence of 10 uM FeCl3 by fluorescence microplate reader assay. It counts as cell-based. The note with it: dose microM 1.25-20.
Data set [15] concerns Pseudomonas aeruginosa PAO1. Briefly: Induction of iron chelation in Pseudomonas aeruginosa PAO1 assessed as increase in iron deficiency by measuring change in total ferric ion concentration at 10 uM by inductively coupled plasma mass spectrometry (reference value: 1.91 +/- 0.8 uM). In outline: (§2)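 PAO1 (OD600 0.05) was diluted 1:100 into ABTGC medium and grown 24 h at 37 °C with shaking, with compound; DFP at 20 μM was the reference. Pellets were washed twice in HEPES and lysed with lysozyme in 50 mM HEPES plus sonication for 30 min. Lysates were digested with 1 M nitric acid, centrifuged, and analysed by ICP-MS. Mean ± SD, triplicate.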

For data set [16], the system named is Pseudomonas aeruginosa PAO1. The data set is described as follows: Induction of iron chelation in Pseudomonas aeruginosa PAO1 assessed as increase in iron deficiency by measuring change in total ferric ion concentration at 5 uM by inductively coupled plasma mass spectrometry (reference value: 1.91 +/- 0.8 uM). Put shortly: as §2
Data set [17] deals with Pseudomonas aeruginosa PAO1. Briefly: Induction of iron chelation in Pseudomonas aeruginosa PAO1 assessed as increase in iron deficiency by measuring change in total ferric ion concentration at 1.25 uM by inductively coupled plasma mass spectrometry (reference value: 1.91 +/- 0.8 uM). Put shortly:
as §2

Data set [18] is described as follows: Metal chelating activity assessed as negative logarithm of total free ferric ion concentration in a solution at 60 uM measured after 48 hrs in presence of CP645 probe and Fe-NTA by fluorescence spectrophotometry analysis.

Regarding `CCCCCCC(=O)NCc1c(O)c(=O)cc(C)n1C`, the inhibition – broadly, the share of the control response that was lost under treatment – at 1.25 µM with Pseudomonas aeruginosa [1] was determined as 34.5%. The inhibition at 2.5 µM came to 34.6% with Pseudomonas aeruginosa [2], 21.3% in the data set on Pseudomonas aeruginosa [4] and 7.68% with Pseudomonas aeruginosa [6]. The same compound registered an inhibition at 10 µM in the data set with Pseudomonas aeruginosa [3] of 47.4%. For the same compound, the inhibition at 20 µM with Pseudomonas aeruginosa [5] worked out at 40%. For the same compound, the survival at 20 µM in the data set on Pseudomonas aeruginosa [7] is 89.9%; with Pseudomonas aeruginosa [8], 96.4%. For the same compound, the Activity result in the data set on L02 is “Non-Toxic”; in data set [15], 0.97 µM; in [16] it was 1.17 µM; in data set [17], 1.55 µM. For the same compound, the inhibition entry (with Pseudomonas aeruginosa [9]; in data set [11]; in data set [12]) was “Dose-dependent effect” each time. Further, the inhibition entry in data set [10] was “inactive”. Besides, in the data set with Pseudomonas aeruginosa [13], the inhibition result is “Active”. In [14], the result was Active. Moreover, the pFe3+ in [18] worked out at 22.
